According to ChEMBL document CHEMBL1153214, “Synthesis and PGE(2) production inhibition of 1H-furan-2,5-dione and 1H-pyrrole-2,5-dione derivatives” (Bioorg Med Chem Lett, 2010):
pIC50: −log10 of the molar value.

Assays:
[1] = system: RAW264.7; assay: Antiinflammatory activity in mouse RAW264.7 cells assessed as inhibition of LPS-induced PGE2 production by EIA; type: functional, cell-based; conditions: for pIC50: Mus musculus, RAW264.7, read-out: IC50; for IC50: raw264.7
In short: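 RAW 264.7 macrophages seeded at 10⁵ cells/well in 96-well plates. Cells pretreated with test samples at increasing concentrations or NS398 as positive control, then stimulated with LPS 1 µg/ml for the indicated time. PGE₂ in the medium quantified by EIA. IC50 derived; experiments run at least three times.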

[2] = system: RAW264.7; assay: Cytotoxicity against LPS-stimulated mouse RAW264.7 cells assessed as cell viability after 24 hrs by MTT assay; type: cell-based; conditions: RAW264.7, 24 h
In short: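 RAW 264.7 cells plated at 10⁵ cells/well in 96-well plates, treated with various concentrations of compounds in the presence of LPS. Viability read by colorimetric MTT assay 24 h after treatment.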

[3] = target: T1, Prostaglandin G/H synthase 2 (Homo sapiens, UniProt P35354); assay: Inhibition of COX2 assessed as PGF2alpha level by EIA
T1 sequence (P35354 whole entry): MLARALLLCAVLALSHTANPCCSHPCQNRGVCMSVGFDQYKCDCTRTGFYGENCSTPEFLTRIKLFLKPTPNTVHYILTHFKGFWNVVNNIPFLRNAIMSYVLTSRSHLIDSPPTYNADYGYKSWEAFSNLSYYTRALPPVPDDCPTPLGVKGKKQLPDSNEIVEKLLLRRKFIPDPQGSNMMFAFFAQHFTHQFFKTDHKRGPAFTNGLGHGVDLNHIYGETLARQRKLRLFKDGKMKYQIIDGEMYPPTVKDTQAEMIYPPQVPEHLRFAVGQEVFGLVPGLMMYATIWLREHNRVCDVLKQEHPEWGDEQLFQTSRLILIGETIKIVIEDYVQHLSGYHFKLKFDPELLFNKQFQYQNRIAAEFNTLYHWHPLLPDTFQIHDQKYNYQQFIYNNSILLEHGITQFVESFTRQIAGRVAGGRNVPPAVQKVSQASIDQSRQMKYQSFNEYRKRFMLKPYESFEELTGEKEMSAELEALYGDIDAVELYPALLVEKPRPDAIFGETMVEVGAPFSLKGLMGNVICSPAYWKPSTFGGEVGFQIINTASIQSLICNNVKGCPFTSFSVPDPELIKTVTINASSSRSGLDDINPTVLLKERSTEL

Row | SMILES | pIC50 [1] | pIC50 [2] | pIC50 [3] | IC50 [1]
1 | C[S+]([O-])c1ccc(C2=C(c3ccc(O)cc3)C(=O)NC2=O)cc1 (configuration not stated) | 4.01 | 3.67 | – | –
2 | CSc1ccc(C2=C(c3ccc(OC(C)=O)cc3)C(=O)OC2=O)cc1 | 4.52 | 3.48 | – | –
3 | CC(=O)Oc1ccc(C2=C(c3ccc(S(C)(=O)=O)cc3)C(=O)OC2=O)cc1 | 5.36 | 3.58 | 4.78 | –
4 | CS(=O)(=O)Nc1ccc([N+](=O)[O-])cc1OC1CCCCC1 [NS-398] | 5.32 | – | – | –
5 | CSc1ccc(C2=C(c3ccc(N(C(C)=O)C(C)=O)cc3)C(=O)OC2=O)cc1 | 4.11 | 3.56 | – | –
6 | COc1cc(C2=C(c3ccccc3)C(=O)OC2=O)cc(OC)c1OC | 4.43 | 3.51 | – | –
7 | O=C1NC(=O)C(c2cccc(O)c2)=C1c1ccccc1 | 4.86 | 3.80 | – | –
8 | O=C1NC(=O)C(c2ccccc2)=C1c1ccccc1 | 4.55 | 3.57 | – | –
9 | COc1cc(C2=C(c3ccccc3)C(=O)NC2=O)cc(OC)c1OC | 4.60 | 3.82 | – | –
10 | CSc1ccc(C2=C(c3ccccc3)C(=O)OC2=O)cc1 | 5.45 | 3.71 | 4.73 | –
11 | COc1ccc(C2=C(c3ccccc3)C(=O)OC2=O)cc1OC | 4.15 | 3.59 | – | –
12 | COc1ccc(C2=C(c3ccc(SC)cc3)C(=O)OC2=O)cc1 | 4.90 | 3.57 | – | –
13 | COc1ccc(C2=C(c3ccc(S(C)(=O)=O)cc3)C(=O)OC2=O)cc1 | – | 3.57 | – | Not Active
14 | COc1cccc(C2=C(c3ccccc3)C(=O)NC2=O)c1 | 5.00 | 3.59 | – | –
15 | COc1ccc(C2=C(c3ccc([S+](C)[O-])cc3)C(=O)OC2=O)cc1 (configuration not stated) | 4.62 | 3.55 | – | –
16 | C[S+]([O-])c1ccc(C2=C(c3ccc(F)cc3)C(=O)NC2=O)cc1 (configuration not stated) | 4.34 | 3.62 | – | –

Row | SMILES | pIC50 [1] | pIC50 [2] | pIC50 [3] | IC50 [1]
17 | O=C1NC(=O)C(c2cc(O)c(O)c(O)c2)=C1c1ccccc1 | 5.09 | 3.58 | 4.76 | –
18 | CSc1ccc(C2=C(c3ccc(O)cc3)C(=O)NC2=O)cc1 | 6.08 | 3.90 | 4.68 | –
19 | CS(=O)(=O)c1ccc(C2=C(c3ccc(F)cc3)C(=O)NC2=O)cc1 | 4.97 | 3.58 | – | –
20 | CSc1ccc(C2=C(c3ccc(F)cc3)C(=O)NC2=O)cc1 | 4.59 | 3.92 | – | –
21 | CSc1ccc(C2=C(c3ccc(NC(C)=O)cc3)C(=O)OC2=O)cc1 | 5.24 | 3.60 | 4.70 | –
22 | C[S+]([O-])c1ccc(C2=C(c3ccccc3)C(=O)NC2=O)cc1 (configuration not stated) | 4.67 | 3.52 | – | –
23 | O=C1OC(=O)C(c2ccc3c(c2)OCO3)=C1c1ccccc1 | 5.15 | 3.48 | 4.73 | –
24 | O=C1NC(=O)C(c2ccc(O)c(O)c2)=C1c1ccccc1 | 5.57 | 3.68 | 4.79 | –
25 | COc1ccc(C2=C(c3ccccc3)C(=O)NC2=O)cc1OC | 3.88 | 3.52 | – | –
26 | CC(=O)Oc1ccc(C2=C(c3ccc([S+](C)[O-])cc3)C(=O)OC2=O)cc1 (configuration not stated) | 4.16 | 3.58 | – | –
27 | CSc1ccc(C2=C(c3ccccc3)C(=O)NC2=O)cc1 | 5.33 | 3.82 | 4.79 | –
28 | CS(=O)(=O)c1ccc(C2=C(c3ccccc3)C(=O)NC2=O)cc1 | 5.57 | 3.57 | 4.76 | –
29 | CS(=O)(=O)c1ccc(C2=C(c3ccccc3)C(=O)OC2=O)cc1 | 4.81 | 3.58 | – | –
30 | CS(=O)(=O)c1ccc(C2=C(c3ccc(O)cc3)C(=O)NC2=O)cc1 | – | 3.77 | – | Not Active
31 | NS(=O)(=O)c1ccc(C2=C(c3ccccc3)C(=O)NC2=O)cc1 | – | 3.80 | 4.81 | –
32 | O=C1NC(=O)C(c2ccc3c(c2)OCO3)=C1c1ccccc1 | 5.10 | 3.71 | – | –
